Results as given in ChEMBL document CHEMBL2424625, “Synthesis and structure-activity relationships of novel indazolyl glucocorticoid receptor partial agonists” (Bioorg Med Chem Lett, 2013).
Calls of active or inactive are those of the source. The calls are words filed in the database; no cut-off is given here.

Legend:
[1] = molecular target: T1, Glucocorticoid receptor (Homo sapiens) (UniProt P04150); assay: Transactivation activity at glucocorticoid receptor ligand binding domain (unknown origin) expressed in human Hela cells co-expressing GAL4 DNA binding domain assessed as NP-1-stimulated GRE activation by luciferase reporter gene assay relative to dexamethasone; assay type: cell-based
T1 sequence (whole entry): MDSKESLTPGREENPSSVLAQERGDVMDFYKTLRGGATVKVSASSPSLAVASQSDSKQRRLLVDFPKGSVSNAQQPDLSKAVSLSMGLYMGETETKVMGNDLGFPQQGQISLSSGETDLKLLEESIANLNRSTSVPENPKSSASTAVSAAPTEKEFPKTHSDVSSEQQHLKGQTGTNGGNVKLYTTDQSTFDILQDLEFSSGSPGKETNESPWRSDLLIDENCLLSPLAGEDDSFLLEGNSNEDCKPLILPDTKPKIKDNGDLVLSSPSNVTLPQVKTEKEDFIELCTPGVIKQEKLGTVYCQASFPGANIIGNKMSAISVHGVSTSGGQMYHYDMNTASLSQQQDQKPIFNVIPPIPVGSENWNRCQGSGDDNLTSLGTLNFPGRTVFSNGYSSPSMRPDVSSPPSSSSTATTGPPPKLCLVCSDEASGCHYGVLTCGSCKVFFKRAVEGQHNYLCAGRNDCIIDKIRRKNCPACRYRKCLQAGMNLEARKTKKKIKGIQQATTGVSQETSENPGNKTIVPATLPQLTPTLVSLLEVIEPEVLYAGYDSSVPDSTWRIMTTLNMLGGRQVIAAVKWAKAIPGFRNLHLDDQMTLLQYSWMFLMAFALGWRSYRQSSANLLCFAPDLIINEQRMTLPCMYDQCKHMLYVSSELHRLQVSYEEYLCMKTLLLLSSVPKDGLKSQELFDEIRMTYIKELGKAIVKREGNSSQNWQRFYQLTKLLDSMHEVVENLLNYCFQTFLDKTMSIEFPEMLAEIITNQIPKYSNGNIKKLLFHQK
Method in brief: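 HeLa line (NP-1) stably transfected with a GR-LBD chimera cloned into a GAL4 luciferase reporter was run in agonist mode. Direct GR-LBD activation was read as increased luciferase activity. […] Values are means of two or more experiments in triplicate.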

[2] = molecular target: T1, Glucocorticoid receptor (Homo sapiens); assay: Transrepression activity at glucocorticoid receptor in human A549 cells assessed as inhibition of PMA-stimulated AP1 response element by luciferase reporter gene assay relative to dexamethasone; assay type: cell-based
Method in brief: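 Transrepression of AP-1 was run in A549 lung epithelial cells. […] Values are means of two or more experiments in triplicate.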

[3] = molecular target: T2, Glucocorticoid receptor (Homo sapiens, UniProt P04150); assay: Transrepression activity at glucocorticoid receptor in human A549 cells assessed as inhibition of PMA-stimulated AP1 response element by luciferase reporter gene assay; assay type: cell-based
T2 sequence (P04150 whole entry): T1 sequence (whole entry)

[4] = molecular target: T2, Glucocorticoid receptor; assay: Binding affinity to glucocorticoid receptor (unknown origin) by fluorescence assay
[5] = molecular target: T2, Glucocorticoid receptor; assay: Transrepression activity at glucocorticoid receptor in human A549 cells assessed as inhibition of IL1beta-stimulated NFkappaB-dependent E-selectin transcription by luciferase reporter gene assay; assay type: cell-based
[6] = molecular target: T1, Glucocorticoid receptor (Homo sapiens); assay: Transrepression activity at glucocorticoid receptor in human A549 cells assessed as inhibition of IL1beta-stimulated NFkappaB-dependent E-selectin transcription by luciferase reporter gene assay relative to dexamethasone; assay type: cell-based
Method in brief: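 In A549 lung epithelial cells, NFkB activity was induced with IL-1β (0.5 ng/ml). Inhibition was quantitated as decreased luciferase activity. […] Values are means of two or more experiments in triplicate.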

[7] = molecular target: T2, Glucocorticoid receptor; assay: Transactivation activity at glucocorticoid receptor ligand binding domain (unknown origin) expressed in human Hela cells co-expressing GAL4 DNA binding domain assessed as NP-1-stimulated GRE activation by luciferase reporter gene assay; assay type: cell-based
[8] = molecular target: T1, Glucocorticoid receptor (Homo sapiens); assay: Partial agonist activity at glucocorticoid receptor (unknown origin) by fluorescence assay

Efficacy [1] [%]	Efficacy [2] [%]	EC50 [3] [nM]	Ki [4] [nM]	EC50 [5] [nM]	Efficacy [6] [%]	EC50 [7] [nM]	Activity [8]	Compound
102	88	–	–	–	–	–	–	CC(CNC(=O)CC(F)(F)F)[C@@H](c1ccccc1)c1ccc2c(cnn2-c2ccc(F)cc2)c1 (stereo in doubt; 3i) [listing 1 of 2 here]
19	76	26.8	1.15	29.3	82	261	–	CC(C)(CNS(=O)(=O)C1CC1)[C@@H](c1ccccc1)c1ccc2c(cnn2-c2ccc(F)cc2)c1
52	84	–	–	–	–	–	–	CC(CNC(=O)CC(F)(F)F)[C@@H](c1ccccc1)c1ccc2c(cnn2-c2ccc(F)cc2)c1 (single isomer, unassigned) [listing 1 of 2 here]
81	101	61	1.3	38	96	262	–	CC(C)C[C@@H](c1ccc2c(cnn2-c2ccc(F)cc2)c1)C(C)(C)CNC(=O)CC(F)(F)F
111	96	4.3	0.87	1.8	100	12.8	–	CCS(=O)(=O)NCC(C)[C@@H](c1ccccc1)c1ccc2c(cnn2-c2ccc(F)cc2)c1 (stereo partly drawn)
112	97	5.2	1.34	0.66	105	26	–	CC(CNS(=O)(=O)CC(F)(F)F)[C@@H](c1ccccc1)c1ccc2c(cnn2-c2ccc(F)cc2)c1 (stereo partly drawn)
100	33	2520	–	–	–	977	–	CC(C)(CNC(=O)Cc1ccccc1)[C@@H](c1ccccc1)c1ccc2c(cnn2-c2ccc(F)cc2)c1
–	66	252	10.2	393	55	> 10000	–	CC(C)(CNC(=O)NCC(F)(F)F)[C@@H](c1ccccc1)c1ccc2c(cnn2-c2ccc(F)cc2)c1
101	100	8.4	0.93	1.4	105	24	–	CC(CNS(C)(=O)=O)[C@@H](c1ccccc1)c1ccc2c(cnn2-c2ccc(F)cc2)c1 (stereo partly drawn)
–	44	725	1.74	124	39	> 10000	–	CC(C)(CNC(=O)C(F)(F)F)[C@@H](c1ccccc1)c1ccc2c(cnn2-c2ccc(F)cc2)c1
86	100	25	3.6	11.3	94	126	–	CC(C)C[C@@H](c1ccc2c(cnn2-c2ccc(F)cc2)c1)C(C)(C)CNC(=O)NC(C)(C)C
–	–	> 5000	2.4	1150	58	–	–	CC(=O)NCC(C)(C)[C@@H](c1ccccc1)c1ccc2c(cnn2-c2ccc(F)cc2)c1
19	84	28.8	0.72	15.6	87	214	–	CCS(=O)(=O)NCC(C)(C)[C@@H](c1ccccc1)c1ccc2c(cnn2-c2ccc(F)cc2)c1
–	62	215	1.9	138	46	> 10000	–	CC(C)(C)CC(=O)NCC(C)(C)[C@@H](c1ccccc1)c1ccc2c(cnn2-c2ccc(F)cc2)c1
32	86	20.5	0.53	19.1	97	148	–	CC(C)(CNS(C)(=O)=O)[C@@H](c1ccccc1)c1ccc2c(cnn2-c2ccc(F)cc2)c1
–	–	52	2.3	–	–	374	–	CC(CNC(=O)CC(F)(F)F)[C@@H](c1ccccc1)c1ccc2c(cnn2-c2ccc(F)cc2)c1 (single isomer, unassigned) [listing 2 of 2 here]
25	100	78	2	23	80	394	Active	CC(C)(C)C(=O)NCC(C)(C)[C@@H](c1ccccc1)c1ccc2c(cnn2-c2ccc(F)cc2)c1
–	–	7.5	2.4	–	–	20.7	–	CC(CNC(=O)CC(F)(F)F)[C@@H](c1ccccc1)c1ccc2c(cnn2-c2ccc(F)cc2)c1 (stereo in doubt; 3i) [listing 2 of 2 here]
58	86	118	1.42	87	85	501	–	CC(C)C[C@@H](c1ccc2c(cnn2-c2ccc(F)cc2)c1)C(C)(C)CNC(=O)NCC(F)(F)F
–	66	143	1.51	86	63	> 10000	–	CCCS(=O)(=O)NCC(C)(C)[C@@H](c1ccccc1)c1ccc2c(cnn2-c2ccc(F)cc2)c1
